FXIIa inh 1536: human FXIIa protease inhibitors, primary screen, biochemical, 1536-well. Coagulation factor XII (Homo sapiens), P00748. purified FXIIa, Boc-QGR-AMC fluorogenic substrate, 2 h. inhibition, % at 5 µM. 0.3% of 220,000 active; in the data active means inhibition above about 40%;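 further: 0% = enzyme with no compound and 100% = blank without enzyme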
Target sequence (P00748 20-372 limits assumed): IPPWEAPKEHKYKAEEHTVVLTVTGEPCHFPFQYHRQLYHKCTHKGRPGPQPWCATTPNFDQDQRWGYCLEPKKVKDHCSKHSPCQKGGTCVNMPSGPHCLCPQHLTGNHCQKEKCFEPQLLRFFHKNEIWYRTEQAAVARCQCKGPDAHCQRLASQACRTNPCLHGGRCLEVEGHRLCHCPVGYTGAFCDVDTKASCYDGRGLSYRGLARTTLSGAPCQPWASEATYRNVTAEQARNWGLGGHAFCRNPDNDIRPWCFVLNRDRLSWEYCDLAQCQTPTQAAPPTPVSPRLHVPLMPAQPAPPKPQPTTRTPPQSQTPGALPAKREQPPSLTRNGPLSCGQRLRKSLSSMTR
Target sequence (P00748 373-615 limits assumed): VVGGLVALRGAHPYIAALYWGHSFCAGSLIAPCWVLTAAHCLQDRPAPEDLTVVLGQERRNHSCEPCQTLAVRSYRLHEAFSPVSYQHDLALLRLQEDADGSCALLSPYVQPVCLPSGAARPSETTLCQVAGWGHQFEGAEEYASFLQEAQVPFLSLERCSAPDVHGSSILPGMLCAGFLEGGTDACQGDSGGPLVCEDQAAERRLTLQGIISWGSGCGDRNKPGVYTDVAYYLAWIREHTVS
Wee1 degr inh: Wee1 degradation inhibitors, primary screen, cell-based, HeLa, Wee1K328M-luciferase, luminescence | Wee1-like protein kinase (Homo sapiens), P30291 | HeLa Luc-Wee1K328M stability; 100% = proteasome inhibitor MG132 effect | reporter increase, % at 5 µM | 1.2% of 220,000 active;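 active means activation above the mean of all tested compounds plus 3 SD, set per screening run, cut at about 8.8% in these data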;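 further: cells exposed to compound for 20 h before luminescence read; 0% = DMSO alone and 100% = MG132 at 30 µM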
thrombin 1536: human alpha-thrombin inhibitors, primary screen, counter-screen for coagulation protease inhibitor project, biochemical, 1536-well, fluorogenic AMC substrate. Prothrombin (Homo sapiens), P00734. Boc-VPR-AMC fluorogenic substrate cleavage. inhibition, % at 5 µM. 0.26% of 220,000 active;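 active means inhibition at or above 40%; inactive means inhibition below 40%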;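 further: 0% = enzyme with no compound and 100% = wells without enzyme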
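Material: Human alpha-thrombin protein | Buffer or medium: pH 7.5 Tris-saline with Tween 20 | Reagent: Boc-VPR-AMC substrate, 15 µM final | Schedule: Reaction at ambient temperature | Detection: AMC fluorescence at 355 nm excitation and 460 nm emission | Evaluation: Percent inhibition scaled between no-compound controls and no-enzyme blanks | Controls: no-compound enzyme wells and no-enzyme blanks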
KLK5 inh: human KLK5 protease inhibitors, primary screen, biochemical, 1536-well; Kallikrein-5 (Homo sapiens), Q9Y337; recombinant hK5, fluorogenic AMC substrate cleavage; inhibition, % at 5 µM; 0.59% of 210,000 active;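 active means inhibition of 40% or more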;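 further: 0% = enzyme controls without compound and 100% = no-enzyme blanks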
FXIa inh 1536: human FXIa protease inhibitors, primary screen, biochemical, 1536-well | 0.14% of 220,000 active | Coagulation factor XI (Homo sapiens), P03951 | inhibition, % at 5 µM | purified FXIa, Boc-Glu-Ala-Arg-AMC fluorogenic substrate;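 active means inhibition of at least 40%; inactive means inhibition below 40%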;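 further: fluorescence of freed AMC excited at 355 nm; 0% = enzyme without compound and 100% = no enzyme blank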
Numbers without * were called inactive; . = not tested or not shown. An excerpt weighted towards active compounds, which were near 2.2% of everything screened.

SMILES | FXIIa inh 1536 | Wee1 degr inh | thrombin 1536 | KLK5 inh | FXIa inh 1536
COc1ccc(-c2nc(N)n(C(=O)c3ccco3)n2)cc1 | 26 | 0 | 16 | -2 | 1
O=C(CSC1=N/C(=C/c2ccc(Cl)c(Cl)c2)C(=O)N1c1ccccc1F)NC1CC1 | 5 | -3 | -2 | -34 | 3
CCN1CCN(S(=O)(=O)c2cc(C(=O)O)ccc2Cl)CC1 | 29 | 9.6* | 5 | 18 | 18
O=[N+]([O-])c1sccc1CS(=O)(=O)c1ccccc1 | 8 | -1 | -3 | -6 | -7
COc1ccc(C2c3c(-c4cc(Cl)c(C)cc4O)n[nH]c3C(=O)N2Cc2cccnc2)cc1OC (stereo not given) | 25 | -1 | 57* | 19 | 9
CNCC(O)CN(c1ccccc1)c1ccccc1 (stereo not given) | 6 | 9.7* | -6 | 4 | 0
Cc1[nH]c2ccccc2c1C(=O)CSC(=S)N(C)C | 5 | 9.1* | -2 | -17 | -1
Cc1cc(F)ccc1S(=O)(=O)Nc1ccccc1C(=O)NCc1ccccn1 | 29 | 2 | 36 | 50* | 34
Cc1noc(C)c1COc1ccc(C(=O)Nc2ccccc2)cc1 | 8 | -3 | -11 | 4 | -3
CC(=O)Nc1ccc(C(=O)N/C(=C/c2ccccc2)C(=O)Nc2cccc(C(=O)O)c2)cc1 | 5 | 3 | 0 | -5 | -6
O=C(Nc1ccccc1)c1cccc(N2C(=O)CCC2=O)c1 | 17 | 7 | 19 | 63* | 11
CCc1ccc2oc(=O)cc(CN3CCN(c4ccc(F)cc4)CC3)c2c1 | 3 | 11* | -4 | 8 | -9
CC(C)CN1C(=O)c2ccc(NC(=O)Cc3ccccc3)cc2C1=O | -5 | 6 | -2 | -25 | -6
Cc1nn(-c2nc3ccccc3[nH]2)c(=O)c2ccccc12 | 6 | -7 | . | -2 | 4
CC1CCc2c(sc(NC(=O)CSc3ncnc4c3cnn4-c3ccccc3Cl)c2C#N)C1 (stereo not given) | 12 | 3 | -2 | -6 | 1
CCOc1ccc(NC(=O)CSc2nnc(N)s2)c([N+](=O)[O-])c1 | -1 | 9.8* | 5 | -3 | -6
CCN(C(=S)NC(=O)CCc1ccccc1)c1ccccc1 | 6 | 3 | -5 | -13 | -4
O=C(CCNC(=O)c1ccccc1Cl)Nc1ccc2c(c1)OCO2 | 16 | -3 | 6 | 4 | 3
COc1ccc(/C(C)=N\O)cc1OC | 2 | 3 | -5 | -3 | -11
Cc1cc(C(=O)Nc2nc(C)c(C(=O)N(C)C)s2)ccc1[N+](=O)[O-] | 53* | 3 | 43* | 24 | 15
CC(C)Oc1ccc(C2CC(=O)N(Nc3ccc([N+](=O)[O-])cc3[N+](=O)[O-])C2=O)cc1 (stereo not given) | 7 | 1 | -3 | 1 | -1
CCO[C@@H]1OC(C(=O)Nc2ccccc2)=C[C@H](c2coc3ccccc3c2=O)[C@H]1CCCO | 11 | 0 | 1 | 6 | 5
CC(C)Cn1c(=O)c(C(=O)NCc2ccccn2)c(O)c2ccccc21 | -1 | 12* | -8 | -3 | -5
COc1ccc2oc(C(=O)c3ccccc3)c(N)c2c1 | 28 | 1 | 26 | 49* | 15
CN1C(=O)/C(=N/OC(=O)c2ccccc2)c2ccccc21 | 53* | -1 | 46* | -8 | 47*
SMILES | FXIIa inh 1536 | Wee1 degr inh | thrombin 1536 | KLK5 inh | FXIa inh 1536
CCOC(=O)c1c(NC(=O)CSc2ncccn2)sc2c1CCN(Cc1ccccc1)C2 | 5 | 6 | 39 | 43* | 6
O=C(O)C1CC(=O)N(CCc2ccccc2)C1 (stereo not given) | 12 | 0 | 2 | -4 | 3
CCOC(=O)c1cn(CC(=O)Nc2ccccc2C(=O)OCC)nn1 | 12 | -1 | 3 | 10 | -15
CCOC(=O)Cc1c(C)nc2c(-c3ccc(Cl)cc3)c[nH]n2c1=O | 1 | 9.8* | -4 | -18 | -10
O=C(Nc1ccc2c(c1)OCCO2)c1cc2sccc2n1Cc1ccccc1 | 12 | 3 | -3 | 3 | -6
CCOC(=O)N1CCN(C(=O)c2ccccc2NC(=O)c2ccc(F)cc2)CC1 | 13 | -2 | 27 | 58* | 11
CCn1c(SCC(=O)N2CCCCC2)nc(O)cc1=O | 44* | -1 | -5 | 7 | -19
O=C(O)CC(Cc1ccc(Br)cc1)C(=O)O (stereo not given) | 61* | -3 | -3 | 0 | -13
CC(C1CC2CCC1C2)N1CC(O)=C(c2nc3ccccc3[nH]2)C1=N (stereo not given) | 49* | 1 | 4 | 27 | 27
CN(C)CCNc1ncnc2c1sc1nc(-c3ccccc3)c3c(c12)CCCC3 | 42* | -1 | 17 | 18 | 25
Nc1ccnn1Cc1cccs1 | 43* | 6 | 22 | 79* | 8
CC1CCN(CC(=O)NC(=O)NCc2ccccc2)CC1 | 0 | 1 | -4 | -14 | 4
COc1ccc(CC(=O)NC(C)c2nnc(SCC(=O)Nc3ccccc3)n2C)cc1 (stereo not given) | -7 | -3 | 2 | -19 | -4
N=C1C=CC=C2C1=NC1(CCCCC1)N2O | 12 | -2 | 104* | 98* | 32
O=c1[nH]nc(Cc2ccc(Cl)cc2Cl)c2ccccc12 | -5 | 2 | 0 | 3 | 3
CCN(CC)S(=O)(=O)c1ccc(C)c(NC(=O)CNCCN(C(C)C)C(C)C)c1 | 7 | -1 | -5 | -16 | -2
Cc1nc(NC(=O)c2ccccc2)nc2cc3c(cc12)OCO3 | 12 | -1 | -2 | 0 | 3
Cc1ccc(NC(=O)c2ccccc2)s1 | -6 | 9.7* | -1 | -19 | -9
COc1ccc(S(=O)(=O)N2CCCC2C(=O)NCc2cccs2)cc1 (stereo not given) | -2 | -4 | 18 | 48* | 12
O=C(O)CCNS(=O)(=O)c1ccc2c(c1)OCCCO2 | 6 | 9.8* | 17 | -2 | 13
Cc1ccc(C)c(NC2=NCC(=O)N2C2CCCCC2)c1 | 3 | 1 | -12 | 0 | 3
CC(C)OP(=O)(OC(C)C)/C(C=O)=N\Nc1ccc([N+](=O)[O-])cc1 | 11 | 0 | 1 | 3 | 2
CCOC(=O)C(C)Sc1nnc(Cc2cc(=O)[nH]c(=O)[nH]2)n1-c1ccc(Cl)cc1 (stereo not given) | 10 | 2 | -1 | -5 | 8
COc1cccc(NC(=O)Nc2ccc(CC(=O)O)cc2)c1 | 11 | 1 | -6 | 5 | 4
CC(C)(C)OC(=O)NCCC(=O)N/N=C/c1cccc2nccnc12 | 4 | 9.3* | -7 | -5 | -3

Screening data as filed in PubChem BioAssay.
